Results from ChEMBL document CHEMBL1122018, “Synthesis and orexigenic activity of some 1-methyl-4-piperidylidene-Substituted pyrrolo[2,1-g][3] benzazepine and dibenzocycloheptene derivatives” (1982).

What was measured:
Format in all cases: functional
[1] = tested on: Felis catus; assay: Average food consumed at the dose of 0.25 mg/kg (po) using 10 cats per dose level at 30 min (control day/ test day); 33/172
How it was run: (§1)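 Cats given test compound suspended in 1% methylcellulose, or 1% methylcellulose placebo, by gavage 30 min before a preweighed test meal. Food was offered in surplus for 3 h, and intake was found by reweighing at 30, 60 and 180 min. Ten cats per dose, each dosed no more than once weekly. Test-day intake was compared with the preceding control day by two-tailed paired t test (p < 0.05); values are mean ± SD.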

[2] = tested on: Felis catus; assay: Average food consumed at the dose of 0.50 mg/kg (po) using 10 cats per dose level at 30 min (control day/ test day); 51/189; details: dose 0.5 mg/kg; how it was run: as §1
[3] = tested on: Felis catus; assay: Average food consumed at the dose of 0.016 mg/kg (po) using 10 cats per dose level at 60 min (control day/ test day); 16/119
[4] = tested on: Felis catus; assay: Average food consumed at the dose of 0.50 mg/kg (po) using 10 cats per dose level at 180 min (control day/ test day); 46/243; details: dose 0.5 mg/kg; how it was run: as §1
[5] = tested on: Felis catus; assay: Average food consumed at the dose of 0.016 mg/kg (po) using 10 cats per dose level at 180 min (control day/ test day); 33/182
[6] = tested on: Felis catus; assay: Average food consumed at the dose of 0.25 mg/kg (po) using 10 cats per dose level at 60 min (control day/ test day); 40/208; how it was run: as §1
[7] = tested on: Felis catus; assay: Average food consumed at the dose of 0.063 mg/kg (po) using 10 cats per dose level at 30 min (control day/ test day); 28/137
[8] = tested on: Felis catus; assay: Average food consumed at the dose of 0.50 mg/kg (po) using 10 cats per dose level at 60 min (control day/ test day); 44/217; details: dose 0.5 mg/kg; how it was run: as §1
[9] = tested on: Felis catus; assay: Average food consumed at the dose of 0.016 mg/kg (po) using 10 cats per dose level at 30 min (control day/ test day); 16/91
[10] = tested on: Felis catus; assay: Average food consumed at the dose of 0.25 mg/kg (po) using 10 cats per dose level at 180 min (control day/ test day); 46/239
[11] = tested on: Felis catus; assay: Average food consumed at the dose of 0.063 mg/kg (po) using 10 cats per dose level at 60 min (control day/ test day); 37/178
[12] = tested on: Felis catus; assay: Average food consumed at the dose of 0.063 mg/kg (po) using 10 cats per dose level at 180 min (control day/ test day); 62/219
[13] = tested on: Felis catus; assay: Average food consumed at the dose of 0.50 mg/kg (po) using 10 cats per dose level at 30 min (control day/ test day); 39/204; details: dose 0.5 mg/kg; how it was run: as §1
[14] = tested on: Felis catus; assay: Average food consumed at the dose of 0.25 mg/kg (po) using 10 cats per dose level at 60 min (control day/ test day); 39/212; how it was run: as §1
[15] = tested on: Felis catus; assay: Average food consumed at the dose of 0.016 mg/kg (po) using 10 cats per dose level at 180 min (control day/ test day); 45/215
[16] = tested on: Felis catus; assay: Average food consumed at the dose of 0.063 mg/kg (po) using 10 cats per dose level at 180 min (control day/ test day); 50/190
[17] = tested on: Felis catus; assay: Average food consumed at the dose of 0.063 mg/kg (po) using 10 cats per dose level at 30 min (control day/ test day); 13/120
[18] = tested on: Felis catus; assay: Average food consumed at the dose of 0.25 mg/kg (po) using 10 cats per dose level at 30 min (control day/ test day); 38/175; how it was run: as §1
[19] = tested on: Felis catus; assay: Average food consumed at the dose of 0.016 mg/kg (po) using 10 cats per dose level at 30 min (control day/ test day); 21/142
[20] = tested on: Felis catus; assay: Average food consumed at the dose of 0.016 mg/kg (po) using 10 cats per dose level at 60 min (control day/ test day); 31/168
[21] = tested on: Felis catus; assay: Average food consumed at the dose of 0.063 mg/kg (po) using 10 cats per dose level at 60 min (control day/ test day); 22/144
[22] = tested on: Felis catus; assay: Average food consumed at the dose of 0.25 mg/kg (po) using 10 cats per dose level at 180 min (control day/ test day); 50/239
[23] = tested on: Felis catus; assay: Average food consumed at the dose of 0.50 mg/kg (po) using 10 cats per dose level at 60 min (control day/ test day); 35/219; details: dose 0.5 mg/kg; how it was run: as §1
[24] = tested on: Felis catus; assay: Average food consumed at the dose of 0.50 mg/kg (po) using 10 cats per dose level at 180 min (control day/ test day); 32/234; details: dose 0.5 mg/kg; how it was run: as §1
[25] = tested on: Felis catus; assay: Average food consumed at the dose of 0.016 mg/kg (po) using 10 cats per dose level at 60 min (control day/ test day); 41/160
[26] = tested on: Felis catus; assay: Average food consumed at the dose of 0.063 mg/kg (po) using 10 cats per dose level at 30 min (control day/ test day); 14/112
[27] = tested on: Felis catus; assay: Average food consumed at the dose of 0.50 mg/kg (po) using 10 cats per dose level at 30 min (control day/ test day); 47/190; details: dose 0.5 mg/kg; how it was run: as §1
[28] = tested on: Felis catus; assay: Average food consumed at the dose of 0.25 mg/kg (po) using 10 cats per dose level at 180 min (control day/ test day); 45/231
[29] = tested on: Felis catus; assay: Average food consumed at the dose of 0.50 mg/kg (po) using 10 cats per dose level at 180 min (control day/ test day); 50/256; details: dose 0.5 mg/kg; how it was run: as §1
[30] = tested on: Felis catus; assay: Average food consumed at the dose of 0.25 mg/kg (po) using 10 cats per dose level at 60 min (control day/ test day); 35/200; how it was run: as §1
[31] = tested on: Felis catus; assay: Average food consumed at the dose of 0.063 mg/kg (po) using 10 cats per dose level at 180 min (control day/ test day); 59/195
[32] = tested on: Felis catus; assay: Average food consumed at the dose of 0.063 mg/kg (po) using 10 cats per dose level at 60 min (control day/ test day); 28/130
[33] = tested on: Felis catus; assay: Average food consumed at the dose of 0.25 mg/kg (po) using 10 cats per dose level at 30 min (control day/ test day); 34/165; how it was run: as §1
[34] = tested on: Felis catus; assay: Average food consumed at the dose of 0.016 mg/kg (po) using 10 cats per dose level at 180 min (control day/ test day); 46/193
[35] = tested on: Felis catus; assay: Average food consumed at the dose of 0.016 mg/kg (po) using 10 cats per dose level at 30 min (control day/ test day); 35/118
[36] = tested on: Felis catus; assay: Average food consumed at the dose of 0.50 mg/kg (po) using 10 cats per dose level at 60 min (control day/ test day); 50/221; details: dose 0.5 mg/kg; how it was run: as §1

Structure (SMILES): CN1CCC(=C2c3ccccc3C=Cn3cccc32)CC1.O=C(O)C(=O)O
- Average consumed [1]: 113 g
- Average consumed [2]: 133 g
- Average consumed [3]: 69 g
- Average consumed [4]: 193 g
- Average consumed [5]: 126 g
- Average consumed [6]: 134 g
- Average consumed [7]: 66 g
- Average consumed [8]: 148 g
- Average consumed [9]: 43 g
- Average consumed [10]: 183 g
- Average consumed [11]: 100 g
- Average consumed [12]: 166 g

Structure (SMILES): CN1CCC(=C2c3ccccc3CCn3cccc32)CC1.O=C(O)C(=O)O
- Average consumed [13]: 117 g
- Average consumed [14]: 124 g
- Average consumed [15]: 159 g
- Average consumed [16]: 133 g
- Average consumed [17]: 52 g
- Average consumed [18]: 91 g
- Average consumed [19]: 77 g
- Average consumed [20]: 106 g
- Average consumed [21]: 74 g
- Average consumed [22]: 175 g
- Average consumed [23]: 137 g
- Average consumed [24]: 166 g

Structure (SMILES): CN1CCC(=C2c3ccccc3C=Cc3ccccc32)CC1 [CYPROHEPTADINE]
- Average consumed [25]: 108 g
- Average consumed [26]: 56 g
- Average consumed [27]: 135 g
- Average consumed [28]: 179 g
- Average consumed [29]: 194 g
- Average consumed [30]: 129 g
- Average consumed [31]: 134 g
- Average consumed [32]: 80 g
- Average consumed [33]: 109 g
- Average consumed [34]: 157 g
- Average consumed [35]: 75 g
- Average consumed [36]: 157 g
